The subject of data set [1] is Serum. In words: (§1) Fraction unbound in jugular and femoral vein-cannulated lactating Sprague-Dawley rat serum at 0.4 mg/ml, iv administered as infusion after 8 hrs by equilibrium dialysis method. Type of data set: ADME, organism-based. To be noted: in vivo, 8 h. A digest of the protocol: (§2)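 Equilibrium dialysis of rat serum and milk against 0.133 M phosphate buffer (serum pH 7.45, milk pH 6.8), 8 h at 37°C, in 0.5 ml cells. Serum levels used were those seen in the infusion study. Both sides measured by LC-MS. n=4.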
For orientation: Equilibrium dialysis compares concentrations on both sides of a semipermeable membrane.

The nature of data set [2]: Drug uptake in jugular and femoral vein-cannulated lactating Sprague-Dawley rat milk at 0.4 mg/ml, iv administered as infusion after 8 hrs by LC-MS analysis. In kind it is ADME, organism-based. To be noted: in vivo. A digest of the protocol:
(§3)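 Lactating Sprague-Dawley rats on days 10–12 postpartum, cannulated. i.v. bolus of GF120918 (10 mg/kg in DMSO) or DMSO alone, then 10 min later an 8 h i.v. infusion of racemic drug in saline (0.4 mg/ml/h). Serum sampled at 2, 4, 6, 8 h. Milk collected by manual expression under light ketamine anesthesia at 8 h. Isomers quantified by LC-MS with zonisamide internal standard. n=5.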

A short description of data set [3]: Fraction unbound in jugular and femoral vein-cannulated lactating Sprague-Dawley rat whole milk at 0.4 mg/ml, iv administered as infusion after 8 hrs by equilibrium dialysis method. In kind it is ADME, organism-based. The method in brief:
as §2

The subject of data set [4] is Serum. In words: (§4) Drug uptake in jugular and femoral vein-cannulated lactating Sprague-Dawley rat serum at 0.4 mg/ml, iv administered as infusion after 2 hrs by LC-MS analysis. Type of data set: ADME, organism-based. To be noted: in vivo, 2 h. The method in brief:
as §3

Data set [5] can be described thus: Drug uptake in jugular and femoral vein-cannulated lactating Sprague-Dawley rat milk at 0.4 mg/ml, iv administered as infusion after 8 hrs by LC-MS analysis in presence of GF120918. In kind it is ADME, organism-based. To be noted: in vivo. The method in brief:
as §3

Data set [6] concerns Rattus norvegicus. As to the kind of experiment: (§5) Clearance in jugular and femoral vein-cannulated lactating Sprague-Dawley rat at 0.4 mg/ml, iv administered as infusion. In kind it is ADME, organism-based. To be noted: in vivo. The method in brief: (§6)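 Lactating Sprague-Dawley rats on days 10–12 postpartum, jugular and femoral cannulated under ketamine/xylazine. Crossover design: i.v. bolus of GF120918 (10 mg/kg in DMSO) or DMSO 10 min before an 8 h i.v. infusion of racemic drug in saline (0.4 mg/ml/h). Enantiomers measured by chiral LC-MS. Clearance = infusion rate / mean serum level over 2–8 h. M/S = 8 h milk level / serum level. n=5.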

Data set [7] deals with T1, Broad substrate specificity ATP-binding cassette transporter ABCG2 (Rattus norvegicus, UniProt Q80W57).
T1 sequence (Q80W57 whole entry): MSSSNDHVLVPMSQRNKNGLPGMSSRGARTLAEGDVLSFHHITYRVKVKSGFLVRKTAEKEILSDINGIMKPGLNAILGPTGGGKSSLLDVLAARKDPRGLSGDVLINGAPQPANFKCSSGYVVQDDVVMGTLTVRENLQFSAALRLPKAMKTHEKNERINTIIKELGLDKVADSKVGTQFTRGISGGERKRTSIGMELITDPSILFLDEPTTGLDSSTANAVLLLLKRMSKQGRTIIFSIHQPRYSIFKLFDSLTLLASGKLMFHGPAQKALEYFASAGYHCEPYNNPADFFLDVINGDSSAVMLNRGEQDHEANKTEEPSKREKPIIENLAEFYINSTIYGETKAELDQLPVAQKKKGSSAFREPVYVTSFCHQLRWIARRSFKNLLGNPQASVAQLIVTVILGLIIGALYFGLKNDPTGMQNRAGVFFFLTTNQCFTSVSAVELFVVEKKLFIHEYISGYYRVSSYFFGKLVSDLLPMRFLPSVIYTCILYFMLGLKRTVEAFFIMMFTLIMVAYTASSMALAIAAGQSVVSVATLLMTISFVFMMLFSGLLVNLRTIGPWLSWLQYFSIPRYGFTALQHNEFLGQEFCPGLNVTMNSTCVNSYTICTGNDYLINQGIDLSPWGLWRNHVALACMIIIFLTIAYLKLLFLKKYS
As to the kind of experiment: Activity at rat ABCG2 expressed in MDCK cells assessed as asymmetrical efflux ratio of permeability at 25 uM after 1 hr. In kind it is ADME, cell-based. The method in brief: (§7)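 Rat Abcg2-transfected and empty-vector MDCKII cells seeded at 1.0×10^6 cells/well on 3.0 μm Transwell filters, grown 4 days to TEER >200 Ω·cm². Racemic pantoprazole donor at 25 μM, 37°C, 5% CO2. Receiver sampled at 1, 2, 3, 4 h; [³H]mannitol checked monolayer integrity. Efflux ratio taken at 1 h from initial rates; n=3.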

Data set [8] has as its system MDCK. As to the kind of experiment: Asymmetrical efflux ratio of permeability in MDCK cells at 25 uM after 1 hr. In kind it is ADME, cell-based, Canis lupus familiaris. To be noted: dog. The method in brief: as §7
Data set [9] in a line: as §1. Type of data set: ADME, organism-based. To be noted: female, Sprague-Dawley, serum, 0.4 mg/ml. A digest of the protocol:
as §2

Data set [10] in a line: as §4. In kind it is ADME, organism-based. To be noted: female, Sprague-Dawley, serum, 0.4 mg/ml, read-out: Drug uptake. A digest of the protocol: as §3
A short description of data set [11]: Ratio of drug level in milk to serum in jugular and femoral vein-cannulated lactating Sprague-Dawley rat at 0.4 mg/ml, iv administered as infusion in presence of GF120918. Type of data set: ADME, organism-based. To be noted: female, with GF120918.
Data set [12] can be described thus: as §5. Type of data set: ADME, organism-based. To be noted: female, Sprague-Dawley, in vivo, 0.4 mg/ml. The method in brief:
as §6

Data set [13] in a line: Dissociation constant, pKa of the compound. In kind it is physicochemical.
Data set [14] relates to Serum. As to the kind of experiment: Drug uptake in jugular and femoral vein-cannulated lactating Sprague-Dawley rat serum at 0.4 mg/ml, iv administered as infusion after 2 hrs by LC-MS analysis in presence of GF120918. Type of data set: ADME, organism-based. To be noted: in vivo. The method in brief: as §3
A short description of data set [15]: Protein binding in human serum. In kind it is ADME, cell-free. To be noted: read-out: PB.

Consider three molecules from ChEMBL document CHEMBL3526150, “Stereoselective interaction of pantoprazole with ABCG2. I. Drug accumulation in rat milk” (Drug Metab Dispos, 2012).

The term Kp denotes the ratio of the level in a tissue or fluid to that in plasma or blood. For orientation: pKa means the negative logarithm of the acid dissociation constant. Read a low pKa as a group that gives up its proton readily.

Turning to `COc1ccnc(C[S+]([O-])c2nc3cc(OC(F)F)ccc3[n-]2)c1OC.O.[Na+]` (stereo in doubt; (+)) [PANTOPRAZOLE SODIUM], the Fu in data set [1] worked out at 2.33%; in data set [3] (in vivo, 8 h) it was 26%. Besides, the results for the Drug uptake in [2], in [4] and in data set [5] were 0.64 µg/mL, 1.2 µg/mL and 0.53 µg/mL, respectively. The molecule also displayed a CL in data set [6] of 9.5 mL/min/kg. In addition, the Ratio in [7] stood at 5.15; in data set [8], 0.9.
As for `COc1ccnc(C[S+]([O-])c2nc3cc(OC(F)F)ccc3[n-]2)c1OC.O.[Na+]` (stereo in doubt; (-)) [PANTOPRAZOLE SODIUM], the fraction unbound at 8 h was determined as 0.0238 in [9] and 0.271 in data set [3] (female, Sprague-Dawley, whole milk, 0.4 mg/ml). Besides, the Drug uptake is 2.26 µg/mL in data set [2], 1.1 µg/mL in data set [5] and 37% in data set [14]. Besides, in data set [10], the concentration at 2 h amounted to 1630 ng/mL. The Kp in data set [11] came to 0.5. In addition, in data set [12], the clearance is 7.33 mL/min/kg. Further, the Ratio in [7] turned out to be 1.51. This molecule also showed a pKa in [13] of 3.9.
For `COc1ccnc(C[S+]([O-])c2nc3ccc(OC(F)F)cc3[nH]2)c1OC` (centres undefined) [PANTOPRAZOLE SODIUM], the fraction unbound in [15] is less than 0.02.
